# hDAT+cocaine: modulates human dopamine transporter uptake under cocaine; LLC-PK1 hDAT cells, [14C]-dopamine uptake with cocaine IC80; actives deviate in either direction; B-score at 10 µM; AID 449768; 110,000 tested, 1.3% active;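 active means Z score or B-score, a plate-position-corrected score, falls beyond the plate's 99.7% confidence bounds, in either direction; inactive means both scores lie inside the 99.7% bounds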;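 further: scored against the spread of the other compound wells on the same plate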
# Target sequence (Q01959 whole entry, looked up): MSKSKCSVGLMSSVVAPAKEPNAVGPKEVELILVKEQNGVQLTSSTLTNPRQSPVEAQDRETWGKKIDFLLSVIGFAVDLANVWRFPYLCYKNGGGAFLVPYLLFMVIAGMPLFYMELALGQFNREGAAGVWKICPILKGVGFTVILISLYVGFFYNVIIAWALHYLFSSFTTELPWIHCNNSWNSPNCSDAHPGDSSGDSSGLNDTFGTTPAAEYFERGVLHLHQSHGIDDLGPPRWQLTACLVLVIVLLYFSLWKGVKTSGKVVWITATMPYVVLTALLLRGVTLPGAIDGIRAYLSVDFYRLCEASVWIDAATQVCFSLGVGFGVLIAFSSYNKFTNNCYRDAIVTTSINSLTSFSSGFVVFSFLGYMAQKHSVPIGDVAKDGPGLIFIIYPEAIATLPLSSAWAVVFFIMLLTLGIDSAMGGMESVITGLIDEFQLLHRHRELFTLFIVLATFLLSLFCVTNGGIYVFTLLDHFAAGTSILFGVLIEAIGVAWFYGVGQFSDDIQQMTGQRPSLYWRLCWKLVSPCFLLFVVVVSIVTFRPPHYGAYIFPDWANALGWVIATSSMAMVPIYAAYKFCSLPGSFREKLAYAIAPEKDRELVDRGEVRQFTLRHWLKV
# tolC growth inh: growth inhibitors of E. coli BW25113 tolC mutant | OD615 | 65,000 tested, 2.2% active | growth inhibition, % at 10 µM (by protocol);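 active means growth inhibition at or above a cutoff equal to the mean over every tested compound plus 3 SD, cut at about 60% in these data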;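 further: growth measured after 20 h incubation at 37 °C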
#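 Test system: E. coli BW25113 ΔtolC::kan bacteria | Medium: Kanamycin-containing LB broth (50 µg/mL) | Dosing: One dose of 10 µM final | Times: 20 h incubation with compound, 37 °C | Detection: Optical density read at 615 nm | Read-out basis: Percent growth inhibition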
# Ecoli WT expand: blocks growth of wild type E. coli BW25113 | growth inhibition, % at 100 µM | OD600 absorbance | AID 710 | 98,000 tested, 0.15% active;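 active means growth inhibition above about 50% at one test dose, limit read from the data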;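 further: growth measured after 20 h incubation at 37 °C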
# D1 mod: D1 dopamine receptor (human) allosteric modulation; P21728; HEK293 D1, CRE-luciferase, dopamine EC30 potentiation; actives deviate in either direction; B-score at 10 µM; 58,000 tested, 5.9% active; AID 641;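 active means luminescence count or its row- and column-corrected plate score outside the 99.7% band of the plate's sample wells, on either side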
# PostGolgi yeast: growth inhibition of a yeast mutant, post-Golgi transport screen. post-Golgi transport phenotypic cell assay. inhibition, % at 10 µM. 98,000 tested, 0.9% active. AID 739;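 further: yeast cells grown in 1536-well plates; yeast grown about 18 h at 30C before absorbance read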
# PostGolgi ctrl: yeast control strain growth, post-Golgi counter-screen. inhibition, % at 10 µM. efflux-deficient yeast background strain, growth absorbance A615, 16 h. 98,000 tested, 5% active
# * = called active by the depositor; / = no result shown. An excerpt weighted towards active compounds, which were near 9.3% of everything screened. Unless noted, no stated cut-off is given here; in the data, active means inhibition above about 30%; inactive means the rest.
SMILES,hDAT+cocaine,tolC growth inh,Ecoli WT expand,D1 mod,PostGolgi yeast,PostGolgi ctrl
COc1ccc(N(CC(=O)NC(C)C)S(=O)(=O)c2ccc(NC(C)=O)cc2)cc1,-0.037,/,-10,/,0,1
c1ccc2c(c1)CCN(c1nc3cc4c(cc3s1)OCCO4)C2,0.87,65*,-7,-6.1*,-6,11
CC/C=C\[C@H](O)[C@H](O)C1=C(C)C(=O)[C@]2(O1)C(=O)N[C@@](OC)(C(=O)c1ccccc1)C2O (some centres not stated),-0.7,/,/,/,/,/
CC(=O)N1CCCc2cc(S(=O)(=O)Nc3ccc4c(c3)OCO4)ccc21,0.45,1,0,-0.067,2,33*
CCn1c(SCC(=O)c2ccc3c(c2)Cc2ccccc2-3)nnc1-c1ccc(N)cc1,1.7*,/,-12,/,-7,16
CCOc1ccccc1NC(=O)c1cc(CC(C)C)oc1C,0.24,75*,6,-0.54,6,23
COc1ccc2sc(NC(=O)c3ccco3)nc2c1,-0.52,1,-13,-5.7*,7,11
CCn1c(SCC(=O)N2c3ccccc3CC2C)nnc1-c1ccco1 (configuration not stated),2.2,/,/,/,/,/
C=C1CCN([C@@H](C)C(=O)NCCCCCC)S(=O)(=O)c2ccccc21,-0.25,/,/,/,/,/
O=C1CCCN1c1ccc(S(=O)(=O)Oc2ccc(Cl)cc2)cc1[N+](=O)[O-],0.092,/,-5,/,-5,11
CCOC(=O)c1c(NC(=O)C(F)(OC)C(F)(F)F)sc(C(=O)N2CCCCC2)c1C (configuration not stated),/,78*,-9,2,-14,12
CCCOc1ccc(N2CC(C(=O)NC(C)C)CC2=O)cc1 (configuration not stated),0.27,-26,-4,1.5,5,-2
CCOc1ccccc1-c1nc(-c2cc3ccc(C)cc3[nH]c2=O)no1,0.89,-1,-14,0.2,-8,31*
Cc1noc(NS(=O)(=O)c2ccc(NC(=O)CSc3n[nH]c(-c4ccccc4)n3)cc2)c1C,-0.035,0,5,1.1,-4,-5
Cc1ccc(/C(N)=N/OC(=O)C23CC4CC(CC(C4)C2)C3)cc1,-7.1*,/,-1,/,7,21
COC(=O)c1sc2nc(-c3ccco3)ccc2c1N,0.33,0,-6,-3.2*,17,0
CC(C)c1nnc(NC(=O)C2CCN(c3nc4ccccc4s3)CC2)s1,1.7,-11,-6,1.9,5,34*
COc1cnn(-c2ccccc2)c(=O)c1SCc1ccc(Cl)cc1Cl,0.58,/,-14,/,-5,36*
COc1cccc(CN(CC(=O)NC2CCCC2)C(=O)Cn2nnc(-c3cccs3)n2)c1,1.5,/,-1,/,1,-3
Cc1ccccc1NC(=O)c1c(O)c2cccc3c2n(c1=O)CCC3,/,-15,/,-0.27,/,/
COc1cc2c(cc1NC(=O)CCCCCN1C(=O)CCC1=O)oc1ccccc12,1.6,/,2,/,7,11
O=C1NC2(CCCC2)N=C1c1ccc(F)cc1,-8*,/,-2,/,14,8
Cc1cc(C)c(NC(=O)C2CCN(c3cnccn3)CC2)c(C)c1,0.57,/,/,/,/,/
CCCN(CCC)S(=O)(=O)c1ccc(C(=O)Nc2nnc(-c3cccc(OC)c3)o2)cc1,/,100*,/,0.53,/,/
CC(CN1CCCC(C(N)=O)C1)c1ccccc1 (configuration not stated),-1.4,-10,1,-3.4*,-5,0
SMILES,hDAT+cocaine,tolC growth inh,Ecoli WT expand,D1 mod,PostGolgi yeast,PostGolgi ctrl
CCOc1ccccc1OCCCOc1ccc([N+](=O)[O-])cc1Cl,0.63,/,4,/,6,38*
COC(=O)c1sccc1NC(=O)CSc1ccccc1NS(=O)(=O)c1ccc(Br)cc1,0.76,/,-15,/,-20,32*
COc1cccc(NC(=O)Cn2cnc3sc(C)c(S(=O)(=O)N4CCCCC4)c3c2=O)c1,-0.8,/,1,/,-8,-13
Cn1c(=O)n(CCc2ccccc2)c(=O)c2c1ncn2Cc1ccccc1,0.098,18,1,/,-5,38*
O=C(/C=C/c1ccccc1)c1ccccn1,-0.09,/,16,/,2,16
O=C(c1ccccc1)c1ccc(CN2C(=O)c3ccccc3C2=O)o1,3.4*,23,3,1,1,23
Cc1ccc(NC(=O)c2ccc3ccccc3n2)nc1,-0.26,33,-13,-1.4,-5,34*
CCOCCCNc1nc2c(c(=O)n(C)c(=O)n2C)n1CCCc1ccccc1,1.7,1,-1,-2,-12,33*
O=C(Cn1ncc2c(=O)oc3ccccc3c21)Nc1nc2ccccc2s1,-1.1,-11,-8,0.012,-6,12
CCS(=O)(=O)c1ccc(S(=O)(=O)CC)s1,-0.38,-18,-4,0.11,14,5
COc1ccc2ccccc2c1CN1CCN(C)CC1,0.042,-11,3,-2.4*,-11,3
O=C(Nc1c(C(=O)O)oc2ccc(Br)cc12)c1ccccc1,-0.2,22,-17,0.017,2,10
Cc1ccc(-n2c(SCC(=O)OC(C)C)nnc2-c2ccccn2)cc1,0.7,1,-3,-0.72,-9,3
CCOC(=O)C1CCCN(c2c(NCCN(CC)c3ccccc3)c(=O)c2=O)C1 (configuration not stated),0.26,/,7,/,-2,-8
O=c1nc(-c2ccccc2)c2ccccc2[nH]1,0.48,-18,13,2,0,59*
COC(=O)c1cccc(NC(=S)NCc2ccc(Cl)cc2)c1,-0.0049,/,1,/,11,45*
O=c1cc(N2CCCCC2)c(-c2ccccc2)nn1Cc1ccc(Cl)cc1Cl,0.56,/,-13,/,2,28
Cc1ccc(-n2nnnc2-c2cnoc2-c2cccc(F)c2)cc1,0.49,/,/,/,/,/
O=C(NCC1COc2ccccc2O1)Nc1ccccc1F (configuration not stated),-1.5,10,13,1,-9,1

# Screens (PubChem BioAssay)
